In experiment [1] the target is T1, Free fatty acid receptor 1 (Homo sapiens, UniProt O14842). The experiment is described as follows: Displacement of 3-(2-Fluoro-4-((2'-methyl-4'-(2-(2-((7-nitrobenzo[c][1,2,5]-oxadiazol-4-yl)amino)ethoxy)ethoxy)-[1,1'-biphenyl]-3-yl)-methoxy)phenyl)propanoic acid from N-terminal NLUC-tagged FFA1 receptor (unknown origin) expressed in human Flp-In T-REX-293 cell membrane coexpressing mGluR5 incubated for 1 hr by equilibrium BRET assay. Type of experiment: cell membranes. On the technique in general: BRET reads energy transfer from a luciferase to a nearby fluorophore.

For experiment [2], the target named is T1, Free fatty acid receptor 1. The experiment is described as follows: Agonist activity at human C-terminal eYFP-tagged FFA1 receptor expressed in HEK-293 cells assessed as beta-arrestin2 recruitment incubated for 5 mins by BRET assay. Type of experiment: cell-based, HEK293. On the technique in general: Activated receptors often draw arrestin, which recruitment assays turn into a signal.

Experiment [3] deals with T1, Free fatty acid receptor 1. The experiment in a line: Agonist activity at human C-terminal eYFP-tagged FFA1 receptor expressed in HEK-293 cells assessed as beta-arrestin2 recruitment incubated for 5 mins by BRET assay relative to TUG-770. It is filed as cell-based. As to conditions: HEK293.
Experiment [4] has as its target T1, Free fatty acid receptor 1. The experiment in a line: Agonist activity at FFA1 receptor (unknown origin) expressed in human […] cells measured for 90 secs by Fura-2 AM dye based calcium mobilization assay relative to TUG-770. It is filed as functional, cell-based. The method in brief: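 Untagged FFA1 constitutively expressed in N1-FFA1 cells, plated 15,000/well 24 h ahead. Cells loaded 45 min with Fura-2 AM, washed three times, then held 15 min in HBSS. Emission at 510 nm from 340/380 nm excitation was recorded before and for 90 s after compound addition. The peak 340/380 ratio gave concentration-response curves.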
A general note: Calcium flux is commonly read through the fluorescence of an indicator in the cells.

For experiment [5], the target named is T1, Free fatty acid receptor 1. The experiment in a line: Agonist activity at FFA1 receptor (unknown origin) expressed in human […] cells measured for 90 secs by Fura-2 AM dye based calcium mobilization assay. It is filed as functional, cell-based. The method in brief:
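N1-FFA1 cells constitutively expressing untagged FFA1 were plated 24 h before the assay. They were loaded with Fura-2 AM for 45 min, washed three times, and held 15 min in HBSS. Fura-2 emission at 510 nm (340 or 380 nm excitation) was read before and for 90 s after compound addition. The peak 340/380 ratio gave concentration-response curves for potency.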

In experiment [6] the target is T1, Free fatty acid receptor 1. The experiment is described as follows: Agonist activity at eYFP-tagged FFA1 receptor (unknown origin) expressed in human Flp-In T-REX-293 cells measured for 90 secs by Fura-2 AM dye based calcium mobilization assay. Type of experiment: functional, cell-based. The method in brief:
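Flp-In T-REx 293 cells with doxycycline-inducible FFA1-eYFP were plated 50,000/well and induced with 100 ng/ml doxycycline 24 h before assay. Cells were Fura-2 AM loaded 45 min, washed three times and kept 15 min in HBSS. […] Mean ± S.E.M., n=3.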

Experiment [7] deals with T1, Free fatty acid receptor 1. The experiment is described as follows: Binding affinity to N-terminal NLUC-tagged FFA1 receptor (unknown origin) expressed in human Flp-In T-REX-293 cell membrane coexpressing mGluR5 incubated for 1 hr by equilibrium BRET assay. It is filed as cell membranes. The method in brief:
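Membranes from NLUC-FFA1 Flp-In T-REx 293 cells (induced 24 h, 100 ng/ml doxycycline) were used at 5 µg protein/well in 50 mM HEPES, 100 mM NaCl, 10 mM CaCl2, 10 mM MgCl2. Varying tracer concentrations, up to 100 nM, were incubated 1 h at 25 °C, with 10 µM unlabeled agonist defining non-specific binding. Nano-Glo (1:800 final) was added, then 460/545 nm emission read after 5 min. Kd came from saturation fits.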

The target of experiment [8] is T1, Free fatty acid receptor 1. The experiment in a line: Binding affinity to N-terminal NLUC-tagged FFA1 receptor (unknown origin) expressed in human Flp-In T-REX-293 cell membrane coexpressing mGluR5 preincubated for 5 mins followed by TUG-905 addition measured after 15 mins by kinetic BRET assay. Type of experiment: cell membranes. The method in brief:
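Membranes (2.5 µg protein/well) were pre-incubated 5 min at 25 °C with Nano-Glo (1:800 final), and 460/545 nm emission was read every 20 s at 25 °C. After 60 s, tracer (100 nM final) was injected; 5 min later 10 µM unlabeled agonist was injected and reading continued 15 min. Non-specific signal from wells pre-dosed with unlabeled agonist was subtracted, giving koff and kon.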

T1 sequence (O14842 whole entry): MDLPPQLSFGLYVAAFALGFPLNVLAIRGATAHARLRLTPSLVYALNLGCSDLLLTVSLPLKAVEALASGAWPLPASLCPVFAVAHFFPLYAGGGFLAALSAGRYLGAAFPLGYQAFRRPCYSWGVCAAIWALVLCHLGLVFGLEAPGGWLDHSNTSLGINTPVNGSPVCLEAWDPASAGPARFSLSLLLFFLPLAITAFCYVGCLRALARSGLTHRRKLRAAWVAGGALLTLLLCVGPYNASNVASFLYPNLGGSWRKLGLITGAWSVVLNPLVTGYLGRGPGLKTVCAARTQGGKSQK

`Cc1ccccc1C#Cc1ccc(CCC(=O)O)cc1`: affinity in experiment [1] was put at a Ki of 631 nM. In experiment [2], the EC50 (as a rule, the concentration that produces a half-maximal response) was 67.6 nM. Further, in experiment [3], the Emax (as a rule, the size of the effect at its maximum, as opposed to the concentration needed) is 100%.

For the compound `N#CCc1ccccc1C#Cc1ccc(CCC(=O)O)cc1`, the maximum response (Emax) in experiment [3] amounted to 95%.

On to `Cc1ccccc1-c1cccc(CNc2ccc(CCC(=O)O)cc2)c1`, for which the Emax in experiment [3] came to 114%.

As for `CCCCCCCCCCCC(=O)O` [DODECANOATE], the Emax in experiment [4] came to 116%; in experiment [3] it was 130%. For the same compound, the pKb (as a rule, the Kb on a negative log10 scale, so that one unit is a factor of ten) in experiment [1] amounted to 4.46. The results for the EC50 in experiment [5] and in experiment [2] were 759 nM and 7940 nM, respectively.

For the compound `Cc1cc(Oc2ncc(C(F)(F)F)cc2Cl)ccc1CC1SC(=O)NC1=O` (stereo not drawn), in experiment [1], the Ki (usually a measure of affinity in units of concentration, obtained from inhibition or displacement) is 69.2 nM. For the same compound, in experiment [2], the concentration for a half-maximal effect (EC50) is 55 nM. Further, the Emax in experiment [3] was determined as 95%.

`O=C(O)CCc1ccc(NCc2cccc(Oc3ccccc3)c2)cc1` [GW9508] showed an inhibition constant (Ki) in experiment [1] of 219 nM. Moreover, in experiment [3], the Emax is 86%.

Regarding `O=C(O)CCc1ccc(OCc2ccccc2)cc1` [BENZYLOXYPHENYLPROPANOIC ACID], the affinity in experiment [1] corresponds to a Ki of 13800 nM. In addition, the maximum response (Emax) in experiment [3] worked out at 90%.

As for `O=C(O)CCc1ccc(C#Cc2cccc(OCCOCCNc3ccc([N+](=O)[O-])c4nonc34)c2)cc1F`, the EC50 in experiment [6] is > 1000 nM.

In the case of `Cc1cc(OCCOCCNc2ccc([N+](=O)[O-])c3nonc23)ccc1-c1cccc(COc2ccc(CCC(=O)O)c(F)c2)c1`, the values for the Kd in experiment [7] and in experiment [8] were 7.4 nM and 4 nM, respectively. Besides, in experiment [6], the EC50 stood at 187 nM.

`Cc1cc(OCCCS(C)(=O)=O)cc(C)c1-c1cccc(COc2ccc3c(c2)OC[C@H]3CC(=O)O)c1`: the maximum response (Emax) in experiment [4] is 108%; in experiment [3], 89%.

These data come from ChEMBL document CHEMBL3817814, “Development and Characterization of a Potent Free Fatty Acid Receptor 1 (FFA1) Fluorescent Tracer” (J Med Chem, 2016).
